From ChEMBL document CHEMBL3351600, “Sulfur, selenium and tellurium pseudopeptides: synthesis and biological evaluation” (Bioorg Med Chem, 2014)

Legend:
MDA-MB-231 = assay: Growth inhibition of human MDA-MB-231 cells after 48 hrs; format: functional; conditions: MDA-MB-231, 48 h
Method in brief: (§1)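 NCI-60 human tumour cell line panel screen run at the US National Cancer Institute under its standard cytotoxicity protocol. It covers leukaemia, NSCLC, colon, CNS, melanoma, ovarian, renal, prostate and breast lines. An initial single-dose test was followed by five-dose testing with 48 h compound exposure.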

U-251 = assay: Growth inhibition of human U251 cells after 48 hrs; format: functional; conditions: U-251, 48 h
Method in brief: (§2)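 Run by the NCI 58-cell-line screen under its standard cytotoxicity protocol. Compounds were first tested at a single dose, then at five doses. Cells were exposed to compound for 48 h.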

[1] = Growth inhibition of human COLO205 cells after 48 hrs; format: functional; conditions: COLO 205, 48 h; method in brief: as §1
SK-MEL-28 = assay: Growth inhibition of human SK-MEL-28 cells after 48 hrs; format: functional; conditions: SK-MEL-28, 48 h; method in brief: as §1
HL-60(TB) = assay: Growth inhibition of human HL-60(TB) cells after 48 hrs; format: functional; conditions: HL-60, 48 h; method in brief: as §1
[2] = Growth inhibition of human OVCAR8 cells after 48 hrs; format: functional; conditions: OVCAR-8, 48 h; method in brief: as §1
M14 = assay: Growth inhibition of human M14 cells after 48 hrs; format: functional; conditions: M14, 48 h; method in brief: as §1
[3] = Growth inhibition of human MOLT4 cells after 48 hrs; format: functional; conditions: MOLT-4, 48 h; method in brief: as §1
MCF7 [4] = assay: Cytotoxicity against human MCF7 cells assessed as cell viability after 24 hrs incubation by MTT assay; format: functional, cell-based; conditions: MCF7, 24 h
Method in brief: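 Cell lines came from DSMZ; primary human fibroblasts served as non-cancer controls. Cells were grown in medium with 10% FCS, seeded at 50,000 cells/ml, and grown 2 days at 37 °C, 10% CO2. Serial dilutions were then added for 24 h. MTT (final 0.5 mg/ml) was added for 2 h. Formazan was pelleted, PBS-washed, dissolved in isopropanol/0.4% HCl and read at 590 nm. Two parallel experiments were run. IC50 was taken as the concentration giving 50% of untreated-control absorbance.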

Pseudomonas aeruginosa = assay: Antimicrobial activity against Pseudomonas aeruginosa assessed as inhibition at 20 ug/6 mm disk after 1 to 2 days by agar diffusion assay; format: functional
Method in brief: (§3)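 Standard agar diffusion: 6-mm paper disks loaded with 20 µg of compound were placed on inoculated plates. Inhibition-zone diameter (mm) was read after 1 and 2 days of growth.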

HOP-62 = assay: Growth inhibition of human HOP62 cells after 48 hrs; format: functional; conditions: HOP-62, 48 h; method in brief: as §1
KM12 = assay: Growth inhibition of human KM12 cells after 48 hrs; format: functional; conditions: KM12, 48 h; method in brief: as §1
NCI-H322M = assay: Growth inhibition of human NCI-H322M cells after 48 hrs; format: functional; method in brief: as §1
Saccharomyces cerevisiae = assay: Antimicrobial activity against Saccharomyces cerevisiae assessed as inhibition at 20 ug/6 mm disk after 1 to 2 days by agar diffusion assay; format: functional; method in brief: as §3
DU-145 = assay: Growth inhibition of human DU145 cells after 48 hrs; format: functional; conditions: DU-145, 48 h; method in brief: as §1
[5] = Growth inhibition of human UO31 cells after 48 hrs; format: functional; conditions: UO-31, 48 h; method in brief: as §2
Klebsiella pneumoniae = assay: Antimicrobial activity against Klebsiella pneumoniae assessed as inhibition at 20 ug/6 mm disk after 1 to 2 days by agar diffusion assay; format: functional; method in brief: as §3
[6] = Growth inhibition of human UACC257 cells after 48 hrs; format: functional; conditions: UACC-257, 48 h; method in brief: as §2
SF-268 = assay: Growth inhibition of human SF268 cells after 48 hrs; format: functional; conditions: SF-268, 48 h; method in brief: as §1
[7] = Growth inhibition of human UACC62 cells after 48 hrs; format: functional; conditions: UACC-62, 48 h; method in brief: as §2
NCI-H460 = assay: Growth inhibition of human NCI-H460 cells after 48 hrs; format: functional; conditions: NCI-H460, 48 h; method in brief: as §1
CAKI-1 = assay: Growth inhibition of human CAKI-1 cells after 48 hrs; format: functional; conditions: CAKI-1, 48 h; method in brief: as §1
NCI-H23 = assay: Growth inhibition of human NCI-H23 cells after 48 hrs; format: functional; conditions: NCI-H23, 48 h; method in brief: as §1
[8] = Growth inhibition of human RPMI8226 cells after 48 hrs; format: functional; conditions: RPMI-8226, 48 h; method in brief: as §1
MDA-MB-435 = assay: Growth inhibition of human MDA-MB-435 cells after 48 hrs; format: functional; conditions: MDA-MB-435, 48 h; method in brief: as §1
MCF7 [9] = assay: Growth inhibition of human MCF7 cells after 48 hrs; format: functional; conditions: MCF7, 48 h; method in brief: as §1
Escherichia coli = assay: Antimicrobial activity against Escherichia coli tolC assessed as inhibition at 20 ug/6 mm disk after 1 to 2 days by agar diffusion assay; format: functional; method in brief: as §3
MDA-MB-468 = assay: Growth inhibition of human MDA-MB-468 cells after 48 hrs; format: functional; conditions: MDA-MB-468, 48 h; method in brief: as §1
SN12C = assay: Growth inhibition of human SN12C cells after 48 hrs; format: functional; method in brief: as §2
[10] = Growth inhibition of human PC3 cells after 48 hrs; format: functional; conditions: PC-3, 48 h; method in brief: as §1
[11] = Growth inhibition of human HCT116 cells after 48 hrs; format: functional; conditions: HCT-116, 48 h; method in brief: as §1
[12] = Lipophilicity, log K of the compound by HPLC analysis
[13] = read-out: pLC50 (the source's name) (converted)

## COc1ccc(N(CC(=O)NCCC[Te]c2ccccc2)C(=O)CNC(=O)OC(C)(C)C)cc1
MDA-MB-231
  GI50: 1.91 µM
MDA-MB-231; read-out: pTGI (converted)
  TGI: 3.89 µM
U-251
  GI50: 2.4 µM
U-251; [13]
  CC50: 49 µM
U-251; read-out: pTGI (converted)
  TGI: 6.46 µM
[1]
  GI50: 2 µM
[1]; [13]
  CC50: 7.24 µM
[1]; read-out: pTGI (converted)
  TGI: 3.8 µM
SK-MEL-28
  GI50: 3.09 µM
SK-MEL-28; [13]
  CC50: 36.3 µM
SK-MEL-28; read-out: pTGI (converted)
  TGI: 10 µM
HL-60(TB)
  GI50: 2.09 µM
HL-60(TB); [13]
  CC50: > 100 µM
HL-60(TB); read-out: pTGI (converted)
  TGI: 5.62 µM
[2]
  GI50: 2.4 µM
  LC50: > 100 µM
[2]; read-out: pTGI (converted)
  TGI: 6.92 µM
M14
  GI50: 3.55 µM
M14; [13]
  CC50: 45.7 µM
M14; read-out: pTGI (converted)
  TGI: 10.7 µM
[3]
  GI50: 3.09 µM
[3]; [13]
  CC50: > 100 µM
[3]; read-out: pTGI (converted)
  TGI: 10 µM
MCF7 [4]
  IC50: 5 µM
Pseudomonas aeruginosa
  diameter of the inhibition zone (DIZ): 10 mm
HOP-62
  GI50: 2.19 µM
HOP-62; [13]
  CC50: 11 µM
HOP-62; read-out: pTGI (converted)
  TGI: 4.68 µM
KM12
  GI50: 3.31 µM
KM12; [13]
  CC50: 43.7 µM
KM12; read-out: pTGI (converted)
  TGI: 11.5 µM
NCI-H322M
  GI50: 2.29 µM
NCI-H322M; [13]
  CC50: > 100 µM
NCI-H322M; read-out: pTGI (converted)
  TGI: 6.61 µM
Saccharomyces cerevisiae
  diameter of the inhibition zone (DIZ): 0 mm
DU-145
  GI50: 2.88 µM
  LC50: 30.9 µM
DU-145; read-out: pTGI (converted)
  TGI: 7.59 µM
[5]
  GI50: 2.4 µM
  LC50: > 100 µM
[5]; read-out: pTGI (converted)
  TGI: 9.12 µM
Klebsiella pneumoniae
  diameter of the inhibition zone (DIZ): 12 mm
[6]
  GI50: 8.51 µM
[6]; [13]
  CC50: 61.7 µM
[6]; read-out: pTGI (converted)
  TGI: 24 µM
SF-268
  GI50: 2.69 µM
SF-268; [13]
  CC50: 100 µM
SF-268; read-out: pTGI (converted)
  TGI: 7.59 µM
[7]
  GI50: 1.66 µM
[7]; [13]
  CC50: 8.71 µM
[7]; read-out: pTGI (converted)
  TGI: 3.8 µM
NCI-H460
  GI50: 0.447 µM
NCI-H460; [13]
  CC50: 7.59 µM
NCI-H460; read-out: pTGI (converted)
  TGI: 1.86 µM
CAKI-1
  GI50: 2.09 µM
  LC50: > 100 µM
CAKI-1; read-out: pTGI (converted)
  TGI: 5.62 µM
NCI-H23
  GI50: 2.51 µM
NCI-H23; [13]
  CC50: > 100 µM
NCI-H23; read-out: pTGI (converted)
  TGI: 6.61 µM
[8]
  GI50: 2.4 µM
[8]; [13]
  CC50: > 100 µM
[8]; read-out: pTGI (converted)
  TGI: 7.24 µM
MDA-MB-435
  GI50: 3.31 µM
MDA-MB-435; [13]
  CC50: 51.3 µM
MDA-MB-435; read-out: pTGI (converted)
  TGI: 13.5 µM
MCF7 [9]
  GI50: 2.57 µM
  LC50 (concentration killing 50% of cells): 37.2 µM
MCF7 [9]; read-out: pTGI (converted)
  TGI: 7.59 µM
Escherichia coli
  diameter of the inhibition zone (DIZ): 12 mm
MDA-MB-468
  GI50: 3.16 µM
  LC50: 60.3 µM
MDA-MB-468; read-out: pTGI (converted)
  TGI: 11 µM
SN12C
  GI50: 2.04 µM
  LC50: > 100 µM
SN12C; read-out: pTGI (converted)
  TGI: 5.01 µM
[10]
  GI50: 1.7 µM
  LC50: > 100 µM
[10]; read-out: pTGI (converted)
  TGI: 10 µM
[11]
  GI50: 2.09 µM
[11]; [13]
  CC50: 49 µM
[11]; read-out: pTGI (converted)
  TGI: 6.46 µM
[12]
  log K: 0.05
